In publication PMC10362274 (iScience, 2023):

Key:
[1] = tested on: Tyr369-377-specific CD8^+ T cell clones; test: IFNγ secretion assay; assay type: cell-based, human; conditions: 1/1 ratio with pulsed T2 cells, 24 h co-culture, ELISA, duplicates
Outline: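 Tyrosinase-specific CD8+ T cell clones came from HLA-A2 tetramer sorting and limiting dilution. They were grown in RPMI with 8% pooled human serum and 150 IU/ml IL-2 at 37°C, 5% CO2. Clones were co-cultured 1:1 for 24 h with T2 cells pulsed with serial dilutions of native or oxidized peptide, in duplicate. IFNγ was measured by ELISA against an exponential standard curve.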

[2] = tested on: Tyr369-377-specific CD8^+ T cell clones; test: Standard 4-h 51Chromium release assay, peptide-pulsed T2 cells; assay type: cell-based, human; conditions: EC50 = peptide concentration giving 50% maximal killing; across YMD-specific CD8^+ T cell clones
[3] = tested on: MAGE-A10-specific CD8^+ T cell clones; test: as above; assay type: cell-based, human; conditions: n = 3 MAGE-A10-specific CD8^+ T cells; no titration of the antigenic peptides
HLA-A∗02:01 = HLA-A∗02:01 (Homo sapiens, UniProt P04439, D140Y/D185E/D98H/E176V/E277Q/G131W/G231S/I119V/I121R/I166T/I218V/L300P/L318F/N151K/N90K/P208A/P217A/Q86G/Q94H/R138H/R169H/T345S); conditions: refolded complex, ELISA
[4] = HPLC oxidation profiling of the YMD peptide using hydrogen peroxide; assay type: physicochemical
Outline: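 Synthetic test peptide (~155 μM in LC-MS water) oxidized with varying hydrogen peroxide levels for 30 min at 4°C. For time courses, similar peptide level in 0.1% formic acid/2% acetonitrile with hydrogen peroxide in excess (120 mM), treated as constant for pseudo-first-order fitting. Forms resolved by RP-HPLC, fractions verified by offline MS/MS; triplicate points.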

Substance	IFNγ released compared with native [1]	EC50 compared with the native peptide [2]	further results
M2SO: Met2 sulfoxide of the YMD peptide	no significant differences	–	–
M6SO: Met6 sulfoxide of the YMD peptide	released more IFNγ	significant lower values	–
MAGE-A10_OX: oxidized form of MAGE-A10 254-262 peptide (GLYDGMEHL; not fully specified; oxidized Met (the underlined M of GLYDGMEHL; sulfoxide or sulfone not stated))	–	–	EC50 compared with the native peptide [3]: slightly increased
YM2SODGTM6SOSQV [M2SOM6SO]	released more IFNγ	significant lower values	stability of the HLA-A∗02:01-peptide complex at t0 compared with HLA-A∗02:01-N (HLA-A∗02:01): more stable at t0
YMDGTMSQV [N]	–	–	time for 50% of the peptide to oxidize ([4]; 120 mM hydrogen peroxide, 4°C, pseudo-first-order kinetics, RP-HPLC UV 275 nm): ~20 min; fraction of the total found as complete oxidized to sulfone forms ([4]; 3 M hydrogen peroxide, after 10 days, RP-HPLC peak quantification): ~66%; transformation of the peptide to sulfoxide forms ([4]; hydrogen peroxide 600 mM or higher, 30 min, 4°C, RP-HPLC UV 275 nm): almost complete transformation
